Read-outs that look alike come from different tables or passages of the source.
Legend:
Caco-2 monolayer = test: Caco-2 cell monolayer permeability, apical-to-basolateral; assay type: in vitro ADME
Procedure, shortened: (§1)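 Caco-2 cells grown 21–24 days on collagen-coated PTFE inserts, TEER 550–600 Ω cm2. Apical MES (pH 6.0) and basolateral HEPES (pH 7.4) buffers, preincubated 15 min at 37 °C. 0.1 mM test compound in apical MES, ±10 mM Gly-Pro. Receiver sampled at 15–120 min at 37 °C with buffer replacement. Samples acidified with 0.1% TFA and analysed by HPLC.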

[1] = as above; assay type: in vitro ADME; settings: human, Caco-2
Procedure, shortened: as §1

[2] = Enzymatic stability in AsPC-1 cell homogenates; assay type: in vitro ADME; settings: for AsPC-1 cell homogenates t1/2: 500 μg/mL protein, 37 °C; for Stability in cell homogenate, D-prodrug relative to L-prodrug: AsPC-1 cell homogenates (assigned from Table 2 ratios)
AsPC-1 cells [3] = test: Cell proliferation assay; assay type: cell-based
Procedure, shortened: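 AsPC-1 cells seeded at 125,000/well and grown 24 h in RPMI-1640 + 10% FBS, then washed with pH 6.0 uptake buffer. Test compound 2-fold serially diluted (5 to 0.078 mmol/L) in that buffer and applied for 2 h at 37 °C; buffer alone served as 100% viability. After washing, 24 h recovery in medium. XTT/phenazine methosulfate read at 450 nm; GI50 from nonlinear fitting.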

[4] = Chemical stability in pH 7.4 phosphate buffer; assay type: physicochemical; settings: for Buffer pH 7.4 t1/2: phosphate buffer pH 7.4, 37 °C
Procedure, shortened: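 Non-enzymatic hydrolysis in 10 mmol/L phosphate buffer pH 7.4, triplicate wells, 37 °C up to 120 min. Aliquots quenched in acetonitrile with 0.1% TFA, filtered, and run on reverse-phase C18 HPLC (TFA water/acetonitrile gradient). t1/2 from linear regression of pseudo-first-order plots of prodrug concentration vs time.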

Microsomal stability = assay type: in vitro ADME, human; settings: for Human liver microsome t1/2: 500 μg/mL microsomal protein, NADPH, 37 °C
Thymidine phosphorylase = target: T1, Thymidine phosphorylase (Homo sapiens, UniProt P19971); test: Stability toward thymidine phosphorylase; assay type: in vitro ADME
T1 sequence (P19971 11-482): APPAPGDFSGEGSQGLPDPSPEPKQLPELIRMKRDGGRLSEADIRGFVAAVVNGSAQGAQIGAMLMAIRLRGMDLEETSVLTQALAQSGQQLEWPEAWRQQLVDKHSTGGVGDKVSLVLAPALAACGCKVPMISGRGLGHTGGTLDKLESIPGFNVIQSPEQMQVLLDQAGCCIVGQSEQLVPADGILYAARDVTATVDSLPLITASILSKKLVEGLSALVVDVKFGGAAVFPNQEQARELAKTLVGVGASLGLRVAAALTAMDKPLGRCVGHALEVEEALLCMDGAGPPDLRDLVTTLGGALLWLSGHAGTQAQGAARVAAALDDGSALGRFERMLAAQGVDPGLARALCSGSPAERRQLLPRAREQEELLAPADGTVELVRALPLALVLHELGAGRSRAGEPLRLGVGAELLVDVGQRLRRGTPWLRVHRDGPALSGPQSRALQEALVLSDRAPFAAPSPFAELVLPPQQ

mouse jejunum = test: In situ single-pass intestinal perfusion in mice
[5] = In situ single-pass intestinal perfusion in mice; settings: female, BALB/c, mouse, other: in situ single-pass intestinal (jejunal) perfusion, pH 6
AsPC-1 cells [6] = test: Uptake study in AsPC-1 cells; assay type: cell-based; settings: for Gemcitabine (%) of species found in cells / Cytosine (%) of species found in cells / Prodrug (%) of species found in cells: AsPC-1 uptake, 100 μM, 1 h; for Uptake amount, D-prodrug relative to L-prodrug (higher): 100 μM drug solution
[7] = Enzymatic stability in Caco-2 cell homogenates; assay type: in vitro ADME; settings: for Caco-2 cell homogenates t1/2: 500 μg/mL protein, 37 °C; for Stability in cell homogenate, D-prodrug relative to L-prodrug: Caco-2 cell homogenates (assigned from Table 2 ratios)
[8] = Chemical stability in simulated gastric fluid; assay type: physicochemical; settings: for SGF t1/2: SGF pH 1.2, 37 °C
Procedure, shortened: (§2)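 Incubated in simulated gastric fluid (pH 1.2) or simulated intestinal fluid at 37 °C. Remaining prodrug measured over time by reverse-phase C18 HPLC (0.1% TFA water/acetonitrile gradient). t1/2 estimated by linear regression of pseudo-first-order plots of prodrug concentration vs time.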

Caco-2 cells = test: Uptake study in Caco-2 cells; assay type: cell-based; settings: for Gemcitabine (%) of species found in cells / Cytosine (%) of species found in cells / Prodrug (%) of species found in cells: Caco-2 uptake without Gly-Pro, 1 h
[9] = Chemical stability in simulated intestinal fluid; assay type: physicochemical; settings: for SIF (pH 6.5) t1/2: 37 °C
Procedure, shortened: as §2

[10] = for Concentration in plasma, D-prodrug relative to L-prodrug (higher): mouse plasma after in situ perfusion, prodrug plus metabolites
[11] = read-out: GI50 AsPC-1, 2 h exposure at pH 6.0, 24 h recovery, XTT

Compound | Gemcitabine (%) of species found in cells (AsPC-1 cells [6]) [%] | Gemcitabine (%) of species found in cells (Caco-2 cells) [%] | AsPC-1 cell homogenates t1/2 [2] [min] | Stability in cell homogenate, D-prodrug relative to L-prodrug [2] [fold] | Concentration in plasma, D-prodrug relative to L-prodrug (higher) [10] [fold] | GI50 (AsPC-1 cells [3]; [11]) [mM] | Buffer pH 7.4 t1/2 [4] [min] | Human liver microsome t1/2 (Microsomal stability) [min] | Thymidine phosphorylase t1/2 (Thymidine phosphorylase) [min] | Uptake amount, D-prodrug relative to L-prodrug (higher) (AsPC-1 cells [6]; AsPC-1 cells) [fold] | Cytosine (%) of species found in cells (AsPC-1 cells [6]) [%] | Prodrug (%) of species found in cells (AsPC-1 cells [6]) [%] | Caco-2 cell homogenates t1/2 [7] [min] | Stability in cell homogenate, D-prodrug relative to L-prodrug [7] [fold] | SGF t1/2 [8] [min] | Uptake amount, D-prodrug lower than L-prodrug (Caco-2 cells; Caco-2 cells) [%] | Cytosine (%) of species found in cells (Caco-2 cells) [%] | Prodrug (%) of species found in cells (Caco-2 cells) [%] | SIF (pH 6.5) t1/2 [9] [min] | also measured
Nc1ccn([C@@H]2O[C@H](CO)[C@@H](O)C2(F)F)c(=O)n1 [Gemcitabine, reference compound] | 90 | 50 | – | – | – | – | – | – | – | – | – | – | – | – | – | – | – | – | – | Difference in membrane permeability with and without 10 mM Gly-Pro (Caco-2 monolayer; Caco-2 monolayers): did not exhibit the difference; Species detected in the basolateral receiver compartment (Caco-2 monolayer; following transport across Caco-2 monolayers): only cytosine; Papp at 2 h, 0.1 mM [1]: 1 ± 0.2 ×10⁻⁶ cm/s; half-life ([2]; human, AsPC-1 cell homogenates, pH 7.4): 33.7 ± 14.5 min; GI50 (AsPC-1 cells [3]; Homo sapiens, ASPC1, pH 6, read-out: GI50 AsPC-1): 10.2 ± 1.6 mM; Degradation in pH 7.4 phosphate buffer ([4]; pH 7.4): no significant degradation; half-life ([4]; phosphate buffer, pH 7.4): > 120 min; half-life (Microsomal stability; human, human liver microsomes, pH 7.4): 45.3 ± 3.3 min; Resistance against thymidine phosphorylase (words) (Thymidine phosphorylase): rapidly cleaved; Resistance against thymidine phosphorylase (words) (Thymidine phosphorylase; listed as gemcitabine): did not display the resistance; half-life (Thymidine phosphorylase; thymidine phosphorylase, pH 7.4): 6 ± 1.8 min; Peff, mouse perfusion (mouse jejunum; mouse jejunum, 100 μM, pH 6.0): 2.0 ± 0.2 ×10^−5 cm/s; Papp at 90 min, 100 μM [5]: 2 ×10⁻⁶ cm/s; half-life ([7]; human, Caco-2, pH 7.4): 105 ± 6.1 min; Degradation in SGF [8]: no significant degradation; half-life ([8]; simulated gastric fluid (SGF), pH 1.2): > 120 min; Difference in uptake amount with and without 10 mM Gly-Pro (Caco-2 cells; Caco-2 cells): did not exhibit the difference; Degradation in SIF [9]: no significant degradation; half-life ([9]; simulated intestinal fluid (SIF), pH 6.5): > 120 min
Nc1ccn([C@@H]2O[C@H](COC(=O)[C@H](N)Cc3ccccc3)[C@@H](O)C2(F)F)c(=O)n1 [5′-D-Phenylalanyl-gemcitabine] | 87 | 31 | 63.9 ± 11.2 | 9.4 | 2.0 | 5.6 ± 1.1 | >120 | 6.6 ± 1.3 | >120 | 3.3 | 1 | 12 | 21.7 ± 0.2 | 10.9 | >120 | 70 | 0 | 69 | >120 | Stability in human liver microsomes, D-prodrug relative to L-prodrug (Microsomal stability): 3.7 fold; Uptake enhancement relative to gemcitabine (AsPC-1 cells [6]; AsPC-1 cells, lower concentration (50 μM)): did not show the enhancement of uptake
CC(C)[C@@H](N)C(=O)OC[C@H]1O[C@@H](n2ccc(N)nc2=O)C(F)(F)[C@@H]1O [5′-D-Valyl-gemcitabine] | 77 | 10 | 87.2 ± 13.5 | 6.3 | 2.3 | 2.2 ± 0.9 | >120 | 19.5 ± 4.4 | >120 | 3.1 | 4 | 19 | 42.0 ± 17.5 | 2.2 | >120 | 46 | 0 | 90 | >120 | Prodrug concentration in blood ([10]; after in situ perfusion of mouse small intestine): highest; Dose linearity of uptake (AsPC-1 cells [6]; AsPC-1 cells, 50 μM vs 100 μM): exhibited the dose linearity
Nc1ccn([C@@H]2O[C@H](COC(=O)[C@@H](N)Cc3ccccc3)[C@@H](O)C2(F)F)c(=O)n1 [5′-L-Phenylalanyl-gemcitabine] | 84 | 18 | 6.8 ± 2.0 | – | – | 4.3 ± 1.5 | >120 | 1.8 ± 0.2 | 31.9 ± 5.0 | – | 10 | 6 | 2.0 ± 0.3 | – | >120 | – | 0 | 82 | >120 | –
5′-L-Valyl-gemcitabine | 11 | 15 | 13.8 ± 3.3 | – | – | 2 ± 0.8 | >120 | 27.8 ± 13.6 | >120 | – | 20 | 69 | 19.5 ± 1.9 | – | >120 | – | 0 | 85 | >120 | Membrane permeability, L-prodrug better than D-prodrug (mouse jejunum; mouse in situ perfusion): 87%

From paper PMC4243704 (European journal of pharmaceutics and biopharmaceutics : …, 2013)
